Consider 35 molecules from ChEMBL document CHEMBL1141078, “Discovery of potent, nonsystemic apical sodium-codependent bile acid transporter inhibitors (Part 1)” (J Med Chem, 2005).

Structures are written as SMILES.

In data set [1] the target is T1, Ileal sodium/bile acid cotransporter (Homo sapiens, UniProt Q12908).
T1 sequence (Q12908 whole entry): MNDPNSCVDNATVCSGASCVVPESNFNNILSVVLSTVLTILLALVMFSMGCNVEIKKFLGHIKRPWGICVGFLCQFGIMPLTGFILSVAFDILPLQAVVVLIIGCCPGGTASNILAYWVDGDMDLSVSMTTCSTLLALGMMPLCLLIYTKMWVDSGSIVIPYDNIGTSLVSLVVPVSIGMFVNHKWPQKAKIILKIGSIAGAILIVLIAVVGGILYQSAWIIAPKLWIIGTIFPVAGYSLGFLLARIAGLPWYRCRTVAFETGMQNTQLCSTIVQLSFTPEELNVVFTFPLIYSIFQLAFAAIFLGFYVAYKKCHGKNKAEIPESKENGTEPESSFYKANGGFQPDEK
Description: In vitro inhibition of ASBT mediated uptake of [14C]taurocholate (5 uM) in Baby hamster cells expressing human IBAT. Type of data set: cell-based. Summed up: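 BHK cells stably transfected with human IBAT cDNA (H14) were seeded 24–72 h before assay at cell densities adjusted to that interval. Cells were washed, then incubated for 2 h at 37 °C in DMEM (4.5 g/L glucose, 0.2% fatty-acid-free BSA) with test compound and [14C]taurocholate. Wells were washed with cold PBS containing BSA and then with PBS alone. Cell-associated radioactivity was measured by scintillation counting, and IC50 values were derived.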

The target of data set [2] is T1, Ileal sodium/bile acid cotransporter. Nature of the data set: Effect on serum total cholesterol in cholesterol-fed hamster; control is at 135. Type of data set: functional.
For data set [3] the target is unchanged. Nature of the data set: Effect on 24 hr fecal weight in cholesterol-fed hamster; control is at 2.1. Type of data set: functional, Feces.
The target is the same in data set [4]. Nature of the data set: Effect on fecal bile acid in cholesterol-fed hamster; control is at 8.0. Type of data set: functional, Feces.
The target is the same in data set [5]. Nature of the data set: Effect on serum total cholesterol in cholesterol-fed hamster; control is at 143. Type of data set: functional.
Data set [6] shares this target. Nature of the data set: Effect on 24 hr fecal weight in cholesterol-fed hamster; control is at 2.3. Type of data set: functional, Feces.
Data set [7] has the same target. Description: Effect on fecal bile acids in cholesterol-fed hamster; control is at 6.2. Type of data set: functional, Feces.
For data set [8] the target is unchanged. Nature of the data set: Effect on serum total cholesterol in cholesterol-fed hamster; control is at 129. Type of data set: functional.
The target is the same in data set [9]. Nature of the data set: Effect on 24 hr fecal weight in cholesterol-fed hamster; control is at 1.7. Type of data set: functional, Feces.
For data set [10] the target is unchanged. Nature of the data set: Effect on fecal bile acid in cholesterol-fed hamster; control is at 6.1. Type of data set: functional, Feces.
Data set [11] shares this target. Description: Effect on serum total cholesterol in cholesterol-fed hamster; control is at 195. Type of data set: functional.
The target is the same in data set [12]. Description: Effect on 24 hr fecal weight in cholesterol-fed hamster; control is at 3.5. Type of data set: functional, Feces.
Data set [13] shares this target. Nature of the data set: Effect on fecal bile acid in cholesterol-fed hamster; control is at 8.7. Type of data set: functional, Feces.

As for `CCCCC1(CCCC)CS(=O)(=O)c2ccc(N(C)C)cc2[C@@H](c2ccc(OC)cc2)[C@H]1O`, the IC50 in data set [1] was 7 nM.

Take `CCCCC1(CCCC)CS(=O)(=O)c2c(cccc2N(C)C)[C@@H](c2ccc(F)cc2)[C@H]1O`: in [1], the IC50 turned out to be 180 nM.

In turn, `CCCCC1(CCCC)CS(=O)(=O)c2ccc([N+](C)(C)C)cc2[C@@H](c2ccccc2)[C@H]1O` registered an IC50 in data set [1] of 210 nM.

`CCCCC1(CCCC)CS(=O)(=O)c2ccc(OC)cc2[C@@H](c2ccc(F)cc2)[C@H]1O` displayed an IC50 in data set [1] of 50 nM.

For the molecule `CCCCC1(CCCC)CS(=O)(=O)c2ccc(N(C)C)cc2[C@@H](c2ccc(F)cc2)[C@H]1O`, the IC50 in data set [1] came out at 10 nM.

As for `C=CCCCCCCCCOc1ccc2c(c1)S(=O)(=O)C[C@@](CC)(CCCC)[C@H](O)[C@@H]2c1ccccc1`, inhibition in [1] was half-maximal at 16000 nM (IC50).

For the molecule `CCCC[C@]1(CC)CS(=O)(=O)c2ccc(NO)cc2[C@@H](c2ccccc2)[C@H]1O`, the IC50 in [1] stood at 260 nM.

`CCCC[C@]1(CC)CS(=O)(=O)c2ccc(SC)cc2[C@@H](c2ccc(F)cc2)[C@H]1O`: the IC50 in data set [1] was 19 nM.

Regarding `CC1(C)CS(=O)(=O)c2ccc(N)cc2[C@@H](c2ccccc2)[C@H]1O`, the IC50 in data set [1] was over 50000 nM.

Regarding `CCCC[C@]1(CC)CS(=O)(=O)c2ccc(-c3ccccc3)cc2[C@@H](c2cccc(OC)c2)[C@H]1O`, it took 180 nM to reach half-maximal inhibition in data set [1] (IC50).

As to `CCCCC1(CCCC)CS(=O)(=O)c2ccc(Br)cc2[C@@H](c2ccccc2Br)[C@H]1O`, inhibition in [1] was half-maximal at 550 nM (IC50).

`CCCCC1(CCCC)CS(=O)(=O)c2ccc(N(C)C)cc2[C@@H](c2ccccc2)[C@H]1O`: inhibition in [1] was half-maximal at 13 nM (IC50).

Take `CCCC[C@]1(CC)CS(=O)(=O)c2ccc(Br)cc2[C@@H](c2cccc(OC)c2)[C@H]1O`: the IC50 in data set [1] was determined as 70 nM.

Regarding `CCCCCC1(CCCCC)CS(=O)(=O)c2ccc(C)cc2[C@@H](c2ccc(F)cc2)[C@H]1O`, the IC50 in [1] was found to be 318 nM.

In [1], `CCCCC1(CCCC)CS(=O)(=O)c2c(F)cccc2[C@@H](c2ccc(F)cc2)[C@H]1O` returned an IC50 of 180 nM.

As for `CCCC[C@]1(CC)CS(=O)(=O)c2ccc(N(C)C)cc2[C@@H](c2ccccc2)[C@H]1O`, the Total cholesterol in data set [2] was 97 mg/dL. In addition, in data set [3], the Fecal weight was 2.1 g. In [1], inhibition was half-maximal at 5 nM (IC50). Besides, the FBA in data set [4] is 13.7 ((mmol/day)/100g).

In data set [1], `CCCC[C@]1(CC)CS(=O)(=O)c2ccc(NS(C)(=O)=O)cc2[C@@H](c2ccccc2)[C@H]1O` yielded an IC50 of 600 nM.

As for `CCCC[C@]1(CC)CS(=O)(=O)c2ccc(NC(C)=O)cc2[C@@H](c2ccccc2)[C@H]1O`, the IC50 in [1] was 90 nM.

Regarding `CCCCC1(CCCC)CS(=O)(=O)c2cc(OC)ccc2[C@@H](c2ccccc2)[C@H]1O`, inhibition in data set [1] was half-maximal at 190 nM (IC50).

`CCCC[C@]1(CC)CS(=O)(=O)c2ccc(N(O)C(=O)OC(C)(C)C)cc2[C@@H](c2ccccc2)[C@H]1O`: the IC50 in data set [1] was 2670 nM.

Consider `CCCC[C@]1(CC)CS(=O)(=O)c2ccc(N3CCCC3)cc2[C@@H](c2ccc(F)cc2)[C@H]1O`, for which the IC50 in data set [1] came out at 59 nM.

The molecule `CCCC[C@]1(CC)CS(=O)(=O)c2cc(OC)ccc2[C@@H](c2ccccc2)[C@H]1O` yielded a Total cholesterol in data set [5] of 126 mg/dL. In addition, the Fecal weight in [6] amounted to 2.4 g. In [1], this molecule showed an IC50 of 120 nM. Further, in [7], the FBA was 11.9 ((mmol/day)/100g).

The molecule `CCCC[C@]1(CC)CS(=O)(=O)c2ccc(C)cc2[C@@H](c2ccc(F)cc2)[C@H]1O` came in with an IC50 in data set [1] of 21 nM.

For the molecule `CCCC[C@]1(CC)CS(=O)(=O)c2ccc(NC(=O)OCc3ccccc3)cc2[C@@H](c2ccccc2)[C@H]1O`, the IC50 in [1] was found to be 400 nM.

On to `CCCC[C@]1(CC)CS(=O)(=O)c2ccc(N)cc2[C@@H](c2ccccc2)[C@H]1O`, for which the Total cholesterol in data set [8] was 126 mg/dL. The molecule also came in with a Fecal weight in data set [9] of 1.6 g. This molecule also had an IC50 in data set [1] of 68 nM. Further, the FBA in data set [10] was 8.8 ((mmol/day)/100g).

The molecule `CCCCC1(CCCC)CS(=O)(=O)c2ccc(C)cc2[C@@H](c2ccc(F)cc2)[C@H]1O` registered an IC50 in data set [1] of 46 nM.

Regarding `CCCCC1(CCCC)CS(=O)(=O)c2c(OC)cc(N(C)C)cc2[C@@H](c2ccc(OC)cc2)[C@H]1O`, in [1], the midpoint of inhibition, the IC50, lay at 2 nM.

Consider `CCCCCCNc1ccc2c(c1)[C@@H](c1ccccc1)[C@@H](O)[C@](CC)(CCCC)CS2(=O)=O`, for which it took 1670 nM to reach half-maximal inhibition in data set [1] (IC50).

In the case of `CCCC[C@]1(CC)CS(=O)(=O)c2ccc(OC)cc2[C@@H](c2ccccc2)[C@H]1O`, half-maximal inhibition in [1] (IC50) required 55 nM.

In the case of `CCCCCC(=O)Nc1ccc2c(c1)[C@@H](c1ccccc1)[C@@H](O)[C@](CC)(CCCC)CS2(=O)=O`, it took 300 nM to reach half-maximal inhibition in data set [1] (IC50).

In data set [1], `CCCCC1(CCCC)CS(=O)(=O)c2cc(N(C)C)ccc2[C@@H](c2ccccc2)[C@H]1O` gave an IC50 of 120 nM.

In data set [11], `CCCCC1(CCCC)CS(=O)(=O)c2ccc(N(C)C)cc2[C@@H](c2ccc(OCCOCCOCC[N+](CC)(CC)CC)cc2)[C@H]1O.[Br-]` returned a Total cholesterol of 141 mg/dL. This molecule returned a Fecal weight in data set [12] of 3.9 g. In data set [1], half-maximal inhibition (IC50) required 3 nM. Further, the FBA in data set [13] was 16.2 ((mmol/day)/100g).

Take `CCCC[C@]1(CC)CS(=O)(=O)c2ccccc2[C@H](c2ccccc2)[C@H]1O` (racemic): the Inhibition in data set [1] was found to be 37%.

Turning to `CCCC[C@]1(CC)CS(=O)(=O)c2ccccc2[C@@H](c2ccccc2)[C@@H]1O` (racemic), the midpoint of inhibition in [1], the IC50, lay at 4800 nM.

In [1], `CCCC[C@]1(CC)CS(=O)(=O)c2ccccc2[C@@H](c2ccccc2)[C@H]1O` (racemic) yielded an IC50 of 280 nM.
